Most compounds without a hit are left out; they make up all but 2.7% or so of the library.
pPAFAH inh: inhibitors of human plasma PAF acetylhydrolase (pPAFAH); Q13093; recombinant pPAFAH, FP-rhodamine probe fluorescence polarization; inhibition, % at 3.39 µM; hit rate 1.5% among 330,000; AID 463082;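 active = inhibition above the mean inhibition across the screen plus 3 SD, cut at about 25% in these data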;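 also: inhibitors block binding of the rhodamine activity-based probe so polarization drops; 0% = enzyme with DMSO and 100% = wells lacking pPAFAH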
ASAP1 GAP inh: inhibitors of human ASAP1 ArfGAP activity | ASAP1-stimulated ARF1 GTP hydrolysis, GDP FP detection | Q9ULH1 | hit rate 0.19% among 360,000 | inhibition, % at 16.5 µM | AID 624377; in the data active = inhibition above about 25%;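 also: 0% = vehicle with enzyme and substrate and 100% = no enzyme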
Target sequence (Q9ULH1 325-724 limits assumed): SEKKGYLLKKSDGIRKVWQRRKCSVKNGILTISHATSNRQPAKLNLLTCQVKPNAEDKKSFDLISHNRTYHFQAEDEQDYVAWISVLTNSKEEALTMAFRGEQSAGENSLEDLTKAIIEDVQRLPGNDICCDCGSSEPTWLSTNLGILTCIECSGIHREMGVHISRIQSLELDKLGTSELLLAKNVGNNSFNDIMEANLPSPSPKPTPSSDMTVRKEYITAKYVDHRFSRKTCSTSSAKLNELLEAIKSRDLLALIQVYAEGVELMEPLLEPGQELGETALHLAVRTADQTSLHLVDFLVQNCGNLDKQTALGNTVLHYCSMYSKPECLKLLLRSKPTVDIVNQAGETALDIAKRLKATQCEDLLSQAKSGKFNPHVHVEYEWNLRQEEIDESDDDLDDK
ARFGAP1 inhibitor: rat ARFGAP1 inhibition | inhibition, % at 16.5 µM | Arfgap1-stimulated ARF1 GTP hydrolysis, GDP FP detection | hit rate 0.26% among 360,000 | AID 651572 | Q62848;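 active = inhibition above a per-plate limit, mean inhibition of low control wells plus 3 SD, cut at about 25% in these data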;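 also: 0% = DMSO wells with enzyme and 100% = wells lacking Arfgap1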
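System: truncated rat Arfgap1 GAP domain / Medium: HEPES-based buffer, pH 7.5 / Also added: N-terminally truncated human ARF1-GTP substrate / Incubation: enzyme reaction 120 min at 25 °C after 20 min preincubation / Measured by: FP of antibody-bound GDP Alexa 633 tracer, ex 620/em 688 nm / Replicates: singlicate, each compound tested once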
PAFAH1B3 FP inh: blocks human PAF acetylhydrolase 1B catalytic subunit 3. recombinant PAFAH1B3, FP-rhodamine probe, fluorescence polarization. inhibition, % at 3.39 µM. hit rate 0.28% among 340,000. AID 492972;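 active = inhibition above the screen-wide average of all tested compounds plus 3 SD, cut at about 25% in these data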;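 also: 0% = enzyme with DMSO only and 100% = wells lacking PAFAH1B3 protein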
PAFAH1B2 FP inh: PAFAH1B2 (human) inhibition. inhibition, % at 3.39 µM. hit rate 1.2% among 340,000. AID 492953. recombinant PAFAH1B2, FP-rhodamine activity probe, fluorescence polarization;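 active = inhibition above the mean of all tested compounds plus 3 SD, cut at about 24% in these data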;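 also: 0% = enzyme with DMSO and 100% = wells lacking PAFAH1B2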
Target sequence (P68402 whole entry, looked up): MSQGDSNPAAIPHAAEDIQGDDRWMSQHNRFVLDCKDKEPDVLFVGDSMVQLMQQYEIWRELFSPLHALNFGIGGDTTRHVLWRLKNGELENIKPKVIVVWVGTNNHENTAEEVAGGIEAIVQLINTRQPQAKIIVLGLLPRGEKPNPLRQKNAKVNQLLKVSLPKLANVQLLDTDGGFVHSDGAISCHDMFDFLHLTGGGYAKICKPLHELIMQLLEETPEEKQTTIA
PAFAH2 inh: inhibitors of human PAFAH2; Q99487; recombinant PAFAH2, FP-rhodamine activity probe, fluorescence polarization; inhibition, % at 3.39 µM; hit rate 0.99% among 340,000; AID 492956;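 active = inhibition above the mean over all tested compounds plus 3 SD, cut at about 30% in these data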;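 also: inhibitors block probe labeling of enzyme so polarization drops; 0% = enzyme with DMSO and 100% = wells lacking PAFAH2 protein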
PAFAH2 FP conf: PAFAH2 (human) inhibition, confirmed; hit rate 65% among 2,300; recombinant PAFAH2, FP-rhodamine activity probe, fluorescence polarization; inhibition, % at 3.39 µM; shares compounds with PAFAH2 inh;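 active = mean inhibition over three repeats above a set limit taken from the earlier primary screen, cut at about 30% in these data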;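 also: inhibitor blocks binding of rhodamine activity probe so polarization falls; 0% = enzyme with DMSO and 100% = wells lacking PAFAH2 protein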
* = called active by the depositor; x = no result shown.

SMILES	pPAFAH inh	ASAP1 GAP inh	ARFGAP1 inhibitor	PAFAH1B3 FP inh	PAFAH1B2 FP inh	PAFAH2 inh	PAFAH2 FP conf
CCOc1ccc(C(=O)OCC(=O)NC2CCCCCCC2)cc1	19.9	0.7	5.1	4.4	1.1	93.0*	85.7*
O=C(N/N=C/c1cccc(Cl)c1)C(c1ccncc1)N1CCOCC1 (stereo not drawn)	7.0	-11.1	-4.4	1.9	2.8	50.5*	40.7*
CCN(CC)S(=O)(=O)c1ccc(NC(=O)Nc2cccc(C(F)(F)F)c2)cc1	-71.3	4.6	20.0	-106.0	-57.9	-95.9	x
Cc1cccc(C(=O)OCC(=O)NC23CC4CC(CC(C4)C2)C3)c1O	4.6	5.4	6.2	-3.7	11.2	59.1*	46.1*
CCOC(=O)C1=C(C(=O)OCC)C2N(Cc3ccc(C#N)cc3)c3ccccc3[C@@]23C[C@@H](C(=O)OC)N(S(=O)(=O)c2c(C)noc2C)C3=N1 (stereo partly drawn)	x	7.7	-3.7	x	x	x	x
O=C(NCC(=O)N1CCN(S(=O)(=O)c2c(F)cccc2F)CC1)c1ccccc1F	x	-9.1	9.6	-0.6	0.3	11.9	x
CCOC(=O)c1c(C)oc2cc(Br)c(O)c(Br)c12	8.1	-15.6	15.4	3.9	1.2	42.7*	31.3*
COC(=O)C1=C(C)N(Cc2ccc(C(F)(F)F)cc2)C(=NCc2ccccc2C(F)(F)F)NC1c1ccc(Cl)cc1 (stereo not drawn)	x	1.4	9.8	x	x	x	x
c1coc(-c2nc3c4ccccc4ccn3c2Cc2ccsc2)c1	x	6.5	16.4	x	x	x	x
Cc1ccccc1C(=O)N1CCN(c2ccccn2)CC1	0.8	-10.0	4.9	5.2	-2.3	6.4	x
CC(=O)c1cccc(NC(=O)COC(=O)CC2CC3CCC2C3)c1 (stereo not drawn)	19.7	-0.9	-12.9	-1.6	16.2	74.8*	62.6*
CC(C)(C)OC(=O)N1CCC[C@@H]1C(=O)N1CCC[C@H]1C(=O)NCc1ccccc1	x	1.8	3.3	x	x	x	x
CCN1C(=O)[C@H]2[C@@H](c3ccc(-c4cc(C(C)=O)cs4)cc3)N3CCCC[C@@]3(C(=O)OC)[C@H]2C1=O	1.5	8.7	7.6	0.2	-1.4	-5.9	x
O=C(COC(=O)c1ccco1)Nc1ccc(Br)cc1	1.3	8.6	-2.7	6.1	3.7	77.2*	68.9*
O=C(NNC(=O)C12CC3CC(CC(C3)C1)C2)c1ccccn1	4.5	5.1	-8.0	15.7	7.5	36.7*	18.1
Cc1ccc(-c2nc3c(C)cc(Br)cn3c2Cc2ccccc2C(F)(F)F)cc1	x	5.2	-8.9	x	x	x	x
O=C(COC(=O)c1ccco1)Nc1ccccc1	3.6	-0.7	18.7	3.6	-3.1	68.1*	65.5*
CC1=C(C(=O)N(C(C)C)C(C)C)CC(CC(=O)NC2CCCC2)C(=O)N1Cc1ccc(C(C)(C)C)cc1 (stereo not drawn)	x	-7.3	0.7	x	x	x	x
CCCc1cc(=O)n2[nH]c(Cc3ccccc3)nc2n1	7.8	6.9	2.7	11.6	11.1	31.1*	15.6
COc1ccc(N2C(=O)[C@H]3[C@@H](C2=O)C2c4ccccc4C=NN2[C@H]3C(=O)C(C)(C)C)cc1 (stereo partly drawn)	0.2	6.1	3.8	3.2	7.3	6.5	x
Nc1ccc2ccc(NS(=O)(=O)N3CCCCC3)cc2c1	x	-5.0	4.8	x	x	x	x
O=C(CNc1cccc(S(=O)(=O)N2CCCC2)c1)Nc1cccc(C(F)(F)F)c1	4.9	-4.0	-0.4	5.1	7.0	1.5	x
COc1ccccc1/C=C/C(=O)OCC(=O)Nc1ccc2c(c1)OCCO2	16.1	2.1	1.4	4.5	-1.5	80.2*	78.4*
COc1ccc(/C=C/C(=O)OCC(=O)NCC2CCCO2)cc1 (stereo not drawn)	4.0	-5.1	3.1	6.7	3.8	36.7*	29.9*
O=C(NCc1cccs1)c1csc(COCCO)n1	x	1.2	9.9	x	x	x	x
SMILES	pPAFAH inh	ASAP1 GAP inh	ARFGAP1 inhibitor	PAFAH1B3 FP inh	PAFAH1B2 FP inh	PAFAH2 inh	PAFAH2 FP conf
COC(=O)C1=C(C)N(Cc2cccc(C(F)(F)F)c2)C(=NCc2cc(OC)c(OC)c(OC)c2)NC1c1ccccc1C(F)(F)F (stereo not drawn)	x	5.9	7.9	x	x	x	x
Cc1cccc(C)c1-n1c(C)cc(/C=N/NC(=O)CSc2ncccn2)c1C	12.4	-11.2	5.2	0.9	3.2	38.1*	24.0
O=C(COC(=O)/C=C/c1ccccc1)NCc1ccc(Cl)cc1	9.3	3.0	3.0	8.0	0.7	33.6*	34.4*
Cc1ccc(C(=O)OCC(=O)Nc2ccc(N(C)C)cc2)cc1NC(=O)c1ccco1	0.7	-10.4	6.2	2.6	-2.4	40.5*	34.6*
CC(C)[C@@H](C)/C=C/[C@@H](C)[C@H]1CC[C@@H]2[C@]1(C)CCC1[C@]23C=C[C@]2(C[C@@H](O)CC[C@]12C)N(c1ccc(F)cn1)O3 (stereo partly drawn)	x	1.6	7.8	x	x	x	x
CNC[C@@H]1Oc2ccc(NC(=O)Nc3cccc4ccccc34)cc2C(=O)N([C@@H](C)CO)C[C@@H]1C	2.3	x	x	x	x	x	x
Cc1ccc(C(=O)O)cc1S(=O)(=O)Nc1ccccc1C(=O)NC1CC1	x	-26.2	-11.7	0.9	-0.3	-0.8	x
COc1ccccc1/C=C/C(=O)OCC(=O)NCc1ccco1	4.5	8.4	0.7	8.3	4.7	61.9*	52.8*
COc1ccc(/C=C/C(=O)OCC(=O)NCc2ccccc2)cc1OC	3.1	0.3	-12.4	7.0	4.5	49.6*	47.4*
COc1cccc(CNc2ccc(Br)cn2)c1O	-0.1	17.5	-11.1	1.8	3.6	75.2*	4.1
COC(=O)[C@@H](Cc1ccccc1)NC(=O)[C@H]1CCC(=O)N1C(=O)OCc1ccccc1	3.7	1.2	4.0	4.8	1.3	41.4*	27.7
Cc1ccc(NC(=O)Cn2c3ccc(F)cc3c3nc4n(c(=O)c32)CCS4)cc1F	0.0	-3.2	9.6	-9.0	-6.5	-15.2	x
C=CCN1C(=O)/C(=C2/Sc3ccccc3N2CCCS(=O)(=O)O)SC1=S	25.3*	0.3	-9.3	16.4	14.4	33.7*	21.8
COc1cc(/C=C/C(=O)OCC(=O)Nc2cc(S(=O)(=O)N3CCCCC3)ccc2C)ccc1O	11.9	7.3	-0.7	-5.0	-1.7	74.9*	78.7*
N#CCCn1cc(/C=N/O)c(-c2ccccc2)n1	-1.4	1.3	1.0	6.5	7.2	-2.9	x
COc1ccc(/C=C/C(=O)OCC(=O)NC2CCCC(C)C2C)cc1S(=O)(=O)N1CCOCC1 (stereo not drawn)	0.3	7.2	0.0	-1.1	2.4	67.4*	74.7*
COc1ccc(CCNC(=O)COC(=O)c2ccc(OC)cc2OC)cc1	x	-4.1	-1.8	0.4	-2.4	5.8	x

Bioassay records from PubChem BioAssay.
